A short description of data set [1]: Plasma concentration in CF1 mouse at 30 mg/kg, po after 4 hrs. It is filed as ADME, organism-based. Also noted: dose 30 mg/kg, route oral. In outline:
(§1)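 Wild-type (CF-1) mice given compound orally as a solution in ethanol:propylene glycol:10% solutol (1:1:8). Animals sacrificed 4 h post-dose; brain and plasma collected for drug exposure and Aβ levels.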

Data set [2] can be described thus: Drug uptake in CF1 mouse brain at 30 mg/kg, po after 4 hrs. It is filed as ADME, organism-based. Also noted: dose 30 mg/kg, route oral. To be noted: read-out: Drug uptake. In short, it runs like this: (§2)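 Wild-type CF-1 mice received a single oral dose as a solution in ethanol:propylene glycol:10% solutol (1:1:8). Animals were sacrificed 4 h after dosing. Brain and plasma were collected for drug concentration and Aβ levels. Aβ change was expressed relative to vehicle-treated controls.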

The subject of data set [3] is Mus musculus. The data set is described as follows: Antialzheimer activity in CF1 mouse assessed as reduction in amyloid beta42 level in brain at 30 mg/kg, po after 4 hrs by ELISA. The arrangement: scale not given: the % may be the effect or the level left. It is filed as functional. In outline: as §2
Data set [4] can be described thus: Modulation of gamma-secretase in CHO cells overexpressing APP V717 mutant assessed as reduction in amyloid beta42 level after 17 hrs by ELISA. To be noted: Cricetulus griseus. It is filed as cell-based. In outline: (§3)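 CHO cells overexpressing APP V717F; Aβ42, Aβ40 and Aβ38 quantified together in each well by multiplex Aβ ELISA. EC50 is the mean of at least two determinations.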

Data set [5] relates to CHO. Put plainly: Modulation of gamma-secretase in CHO cells overexpressing APP V717 mutant assessed as effect on amyloid beta40 level after 17 hrs by ELISA. Type of data set: cell-based. To be noted: Cricetulus griseus. In short, it runs like this: as §3
A further data set deals with Rattus norvegicus. Put plainly: Antialzheimer activity in F344 rat assessed as reduction in amyloid beta42 level in brain at 30 mg/kg, po after 4 hrs by ELISA. It is filed as functional, organism-based. The arrangement: dose 30 mg/kg.
Data set [6] concerns CHO. Put plainly: (§4) Modulation of gamma-secretase in CHO cells overexpressing APP V717 mutant assessed as increase in amyloid beta38 level after 17 hrs by ELISA. Type of data set: cell-based. To be noted: Cricetulus griseus. In outline:
as §3

A short description of data set [7]: Ratio of tarenflurbil EC50 to compound EC50 for gamma-secretase.
A short description of data set [8]: Modulation of gamma-secretase.
In the next data set the test system is Brain. Put plainly: Drug uptake in CF1 mouse brain at 10 mg/kg, po. It is filed as ADME, organism-based. Also noted: dose 10 mg/kg, route oral. To be noted: in vivo, read-out: Drug uptake. In short, it runs like this: as §2
The test system of the next data set is Plasma. The data set is described as follows: Plasma concentration in CF1 mouse at 10 mg/kg, po. It is filed as ADME, organism-based. The arrangement: dose 10 mg/kg, route oral. To be noted: in vivo. In short, it runs like this: as §1
The test system of data set [9] is Mus musculus. The data set is described as follows: Antialzheimer activity in CF1 mouse assessed as reduction in amyloid beta 42 level in brain at 10 mg/kg, po. Type of data set: functional. The arrangement: scale not given: the % may be the effect or the level left. In short, it runs like this:
as §2

For data set [10], the target named is Voltage-gated inwardly rectifying potassium channel KCNH2 (Homo sapiens, UniProt Q12809). The data set is described as follows: Inhibition of human ERG by patch clamp assay. In outline:
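hERG was tested in an automated FastPatch patch-clamp assay, giving an EC50 readout.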

A short description of data set [11]: as §4. Type of data set: cell-based. To be noted: Cricetulus griseus. In outline:
as §3

The source made the active and inactive calls. The calls are words filed in the database; no cut-off is given here.

Sequence of Voltage-gated inwardly rectifying potassium channel KCNH2 (Q12809 whole entry): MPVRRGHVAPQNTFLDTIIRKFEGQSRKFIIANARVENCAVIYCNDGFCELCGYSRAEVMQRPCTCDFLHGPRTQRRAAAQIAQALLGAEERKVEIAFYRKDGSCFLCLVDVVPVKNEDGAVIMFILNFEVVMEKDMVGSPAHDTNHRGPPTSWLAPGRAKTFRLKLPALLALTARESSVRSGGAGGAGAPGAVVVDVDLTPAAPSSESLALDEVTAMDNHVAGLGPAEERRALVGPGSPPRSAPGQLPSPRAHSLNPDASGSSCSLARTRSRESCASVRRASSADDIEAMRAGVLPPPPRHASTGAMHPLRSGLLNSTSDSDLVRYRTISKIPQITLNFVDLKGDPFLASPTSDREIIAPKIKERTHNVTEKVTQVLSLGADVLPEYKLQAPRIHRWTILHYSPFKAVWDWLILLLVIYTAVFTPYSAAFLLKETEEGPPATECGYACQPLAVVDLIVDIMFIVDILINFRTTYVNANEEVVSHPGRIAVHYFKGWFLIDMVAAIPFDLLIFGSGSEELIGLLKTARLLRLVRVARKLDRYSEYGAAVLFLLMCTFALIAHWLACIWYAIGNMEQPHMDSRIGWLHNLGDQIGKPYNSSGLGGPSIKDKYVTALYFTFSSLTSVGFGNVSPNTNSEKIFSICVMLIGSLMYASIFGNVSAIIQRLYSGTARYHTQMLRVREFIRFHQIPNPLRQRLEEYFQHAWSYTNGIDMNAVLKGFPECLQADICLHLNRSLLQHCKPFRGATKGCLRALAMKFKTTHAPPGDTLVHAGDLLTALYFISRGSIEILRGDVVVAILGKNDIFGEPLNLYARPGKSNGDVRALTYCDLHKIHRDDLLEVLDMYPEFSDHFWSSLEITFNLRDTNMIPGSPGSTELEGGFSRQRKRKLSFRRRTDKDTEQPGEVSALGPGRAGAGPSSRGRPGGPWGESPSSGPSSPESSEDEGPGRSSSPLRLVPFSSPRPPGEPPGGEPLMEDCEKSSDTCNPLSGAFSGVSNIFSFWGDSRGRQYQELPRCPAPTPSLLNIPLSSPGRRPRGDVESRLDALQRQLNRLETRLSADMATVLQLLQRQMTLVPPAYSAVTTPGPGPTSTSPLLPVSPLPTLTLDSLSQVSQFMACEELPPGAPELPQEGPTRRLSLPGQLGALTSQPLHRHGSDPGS

For `CC1CCN(C(c2ccc(F)cc2)c2ccc(C(C)(C)C(=O)O)cc2-c2ccc(C(F)(F)F)cc2)CC1` (stereo unspecified), the results for the concentration at 4 h in data set [1] and in data set [2] were 22.8 µM and 16.1 µM, respectively. Further, the Activity with Mus musculus [3] came to 30%. In data set [4], the EC50 is 450 nM. For the same molecule, the result with CHO [5] and in the data set on Rattus norvegicus was inactive. Further, in the data set with CHO [6], the outcome was Active.

On to `O=C(O)C1(c2ccc(-c3ccc(Cl)c(Cl)c3)c(F)c2)CC1`, for which the Ratio EC50 in [7] is 7. Besides, the EC50 in data set [8] is 40000 nM.

`CC1CCN([C@@H](c2ccc(F)cc2)c2ccc([C@H](C)C(=O)O)cc2-c2ccc(C(F)(F)F)cc2)CC1`: the concentration came out at 6.6 µM with Brain and 7.4 µM in the data set with Plasma. Besides, the half-maximal effective concentration (EC50) amounted to 150 nM in data set [4], 4600 nM in [10] and 110 nM in data set [11]. Further, in the data set with Mus musculus [9], the Activity is given as 38%. Further, in the data set on CHO [5], the result was inactive.
